Changes are numbered by the printed parent chain. Names may count otherwise. “Also recorded” adds a separate entry of the source.
Key:
[1] = biological target: T1, AtD14 (Arabidopsis thaliana, UniProt Q9SQR3); settings: substrate rac‐GR24; ref Zhao et al., 2013; cited from earlier work
T1 sequence (Q9SQR3 1-267): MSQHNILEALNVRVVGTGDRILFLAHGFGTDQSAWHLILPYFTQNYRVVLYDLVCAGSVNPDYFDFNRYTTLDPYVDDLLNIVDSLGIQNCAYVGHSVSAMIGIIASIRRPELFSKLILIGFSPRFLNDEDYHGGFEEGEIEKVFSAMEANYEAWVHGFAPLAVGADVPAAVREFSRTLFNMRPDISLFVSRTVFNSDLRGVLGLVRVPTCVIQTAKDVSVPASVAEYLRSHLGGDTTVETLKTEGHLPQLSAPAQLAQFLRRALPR

[2] = biological target: T2, AtDLK2 F167A (Arabidopsis thaliana, UniProt F4J6L0, F167A); experiment: Differential scanning fluorimetry, AtDLK2 F167A; type: binding
T2 sequence (F4J6L0 1-273 F167A): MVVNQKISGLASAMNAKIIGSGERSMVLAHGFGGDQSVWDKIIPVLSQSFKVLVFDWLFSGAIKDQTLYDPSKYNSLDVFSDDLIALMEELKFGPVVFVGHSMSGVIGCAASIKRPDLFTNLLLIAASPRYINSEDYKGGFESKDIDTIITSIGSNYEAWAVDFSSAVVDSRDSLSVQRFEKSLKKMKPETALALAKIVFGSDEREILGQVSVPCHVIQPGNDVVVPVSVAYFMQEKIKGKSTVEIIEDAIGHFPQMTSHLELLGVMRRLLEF
Outline: (§1)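 Recombinant protein was expressed in E. coli BL21(DE3), GST-affinity captured, tag removed by on-column HRV3 protease, then size-exclusion purified. DSF used 10 μg protein with rac-GR24 and 3× (final) Sypro Orange in 20 mM TRIS-HCl, 30 mM NaCl, 1 mM TCEP-HCl, pH 7.7. Heating ran 25–95°C at 1°C per minute, in triplicate, and was read from the denaturation curve and its derivative.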

[3] = biological target: T1, AtD14; experiment: Differential scanning fluorimetry, AtD14; type: binding
Outline: as §1

[4] = biological target: T3, AtDLK2 F167L (Arabidopsis thaliana, UniProt F4J6L0, F167L); experiment: Differential scanning fluorimetry, AtDLK2 F167L; type: binding
T3 sequence (F4J6L0 1-273 F167L): T2 sequence (F4J6L0 1-273 F167A) with A167L
Outline: as §1

[5] = biological target: T4, AtDLK2 wt (Arabidopsis thaliana, UniProt F4J6L0); experiment: Differential scanning fluorimetry, AtDLK2 wt; type: binding
T4 sequence (F4J6L0 1-273): T2 sequence (F4J6L0 1-273 F167A) with A167F

[6] = biological target: T5, AtKAI2 (Arabidopsis thaliana, UniProt Q9SZU7); experiment: Inhibition of AtKAI2 enzymatic activity on pNP acetate; type: biochemical; settings: for inhibition of the enzymatic activity of AtKAI2 (in words): pNP acetate as substrate
T5 sequence (Q9SZU7 1-270): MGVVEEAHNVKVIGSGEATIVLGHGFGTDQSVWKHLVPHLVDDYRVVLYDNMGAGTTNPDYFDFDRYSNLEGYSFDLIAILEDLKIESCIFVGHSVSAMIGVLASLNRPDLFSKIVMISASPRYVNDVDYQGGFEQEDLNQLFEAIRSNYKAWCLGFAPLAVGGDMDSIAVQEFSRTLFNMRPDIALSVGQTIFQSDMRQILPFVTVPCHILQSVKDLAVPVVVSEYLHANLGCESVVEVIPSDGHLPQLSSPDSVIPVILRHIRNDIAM

[7] = biological target: T1, AtD14; experiment: Inhibition of AtD14 enzymatic activity on pNP acetate; type: biochemical; settings: for inhibition of the enzymatic activity of AtD14 (in words): pNP acetate as substrate
[8] = biological target: T2, AtDLK2 F167A; experiment: Michaelis–Menten kinetics on para‐nitrophenyl acetate, AtDLK2 F167A; type: biochemical; settings: substrate pNP acetate
[9] = system: AtDLK2 wt; experiment: Michaelis–Menten kinetics on para‐nitrophenyl acetate, AtDLK2 wt; type: biochemical, Arabidopsis thaliana; settings: substrate pNP acetate
[10] = biological target: T5, AtKAI2; experiment: Michaelis–Menten kinetics on para‐nitrophenyl acetate, AtKAI2; type: biochemical; settings: substrate pNP acetate
[11] = biological target: T6, AtDLK2 (Arabidopsis thaliana, UniProt F4J6L0); settings: at high concentrations; ref Végh et al., 2017; cited from earlier work
T6 sequence (F4J6L0 1-273): T2 sequence (F4J6L0 1-273 F167A) with A167F

[12] = biological target: T6, AtDLK2; settings: ref Végh et al., 2017; cited from earlier work
[13] = substrate: CC(=O)Oc1ccc([N+](=O)[O-])cc1; experiment: Michaelis–Menten kinetics on para‐nitrophenyl acetate, AtDLK2 wt; type: biochemical, Arabidopsis thaliana; settings: other: AtDLK2 wt, substrate pNP acetate; pH 7.0
[14] = substrate: CC(=O)Oc1ccc([N+](=O)[O-])cc1; experiment: Michaelis–Menten kinetics on para‐nitrophenyl acetate, AtDLK2 F167L; type: biochemical, Arabidopsis thaliana; settings: other: AtDLK2 F167L, substrate pNP acetate; pH 7.0
[15] = substrate: CC(=O)Oc1ccc([N+](=O)[O-])cc1; experiment: Michaelis–Menten kinetics on para‐nitrophenyl acetate, AtDLK2 F167A; type: biochemical, Arabidopsis thaliana; settings: other: AtDLK2 F167A, substrate pNP acetate; pH 7.0
[16] = substrate: CC(=O)Oc1ccc([N+](=O)[O-])cc1; experiment: Michaelis–Menten kinetics on para‐nitrophenyl acetate, AtD14; type: biochemical, Arabidopsis thaliana; settings: other: AtD14, substrate pNP acetate; pH 7.0
[17] = substrate: CC(=O)Oc1ccc([N+](=O)[O-])cc1; experiment: Michaelis–Menten kinetics on para‐nitrophenyl acetate, AtKAI2; type: biochemical, Arabidopsis thaliana; settings: other: AtKAI2, substrate pNP acetate; pH 7.0
[18] = 100 μM concentration of 1, pNP acetate as substrate

CC1=C[C@H](O/C=C2/C(=O)O[C@@H]3c4ccccc4C[C@H]23)OC1=O (racemic) [rac‐GR24]
turnover rate of AtD14 [1]: 1 molecule/3 min | rac‐GR24‐induced destabilization in DSF [2]: no or marginal | rac‐GR24‐induced destabilization in DSF [3]: clearly destabilize | rac‐GR24‐induced destabilization in DSF [4]: no or marginal | rac‐GR24‐induced destabilization in DSF [5]: no or marginal

CC1(c2ccccc2)CC(C)(C)N2C(=O)C(=O)c3cccc1c32 (stereo not shown) [Compound 1, 4,4,6‐Trimethyl‐6‐phenyl‐5,6‐dihydro‐4H‐pyrrolo[3,2,1‐ij]quinoline‐1,2‐dione]
retained activity of AtKAI2 [6, 18]: 95% | decrease of AtKAI2's activity ([6]; 1 at concentrations of 50 μM or higher): marginal decrease | inhibition of the enzymatic activity of AtKAI2 (in words) [6]: only marginally inhibits | inhibition of the enzymatic activity of AtKAI2 (in words) ([6]; listed as compound 1): only marginally decreasing | retained activity of AtD14 [7, 18]: 84% | decrease of AtD14's enzymatic activity ([7]; 1 at concentrations of 12.5 μM or higher): slight decrease | inhibition of the enzymatic activity of AtD14 (in words) [7]: only marginally inhibits | inhibition of the enzymatic activity of AtD14 (in words) ([7]; listed as compound 1): only marginally decreasing

CC(=O)Oc1ccc([N+](=O)[O-])cc1 [pNP acetate, para‐nitrophenyl acetate]
turnover number (kcat) [8]: 67 molecules per second | catalytic efficiency of AtDLK2 relative to AtD14 [9]: 625 times higher | catalytic efficiency of AtDLK2 relative to AtKAI2 [9]: 6.7 times higher | catalytic efficiency of AtKAI2 relative to AtD14 [10]: 94 times higher

(−)‐5‐deoxystrigol
reaction of AtDLK2 in DSF experiments (in words) [11]: able to react | hydrolytic activity of AtDLK2 (in words) [12]: moderate hydrolytic activity; also recorded: poor but detectable hydrolytic activity

B1: AtDLK2 wt (Arabidopsis thaliana) (protein)
chain: T2 sequence (F4J6L0 1-273 F167A) with A167F
Km [13]: 2.58 ± 0.10 × 10^−4 M | kcat [13]: 26.6 ± 0.7 s⁻¹ | kcat/Km [13]: 103000 ± 4000 M⁻¹ s⁻¹

B2: AtDLK2 F167L (Arabidopsis thaliana; F167L) (protein)
chain: T2 sequence (F4J6L0 1-273 F167A) with A167L
Km [14]: 2.53 ± 0.16 × 10^−4 M | kcat [14]: 69.8 ± 1.5 s⁻¹ | kcat/Km [14]: 276000 ± 17000 M⁻¹ s⁻¹

B3: AtDLK2 F167A (Arabidopsis thaliana; F167A) (protein)
chain: T2 sequence (F4J6L0 1-273 F167A)
Km [15]: 2.78 ± 0.08 × 10^−4 M | kcat [15]: 66.9 ± 0.6 s⁻¹ | kcat/Km [15]: 241000 ± 7000 M⁻¹ s⁻¹

B4: AtD14 (Arabidopsis thaliana) (protein)
chain: T1 sequence (Q9SQR3 1-267)
Km [16]: 2.00 ± 0.16 × 10^−2 M | kcat [16]: 3.2 ± 0.06 s⁻¹ | kcat/Km [16]: 160 ± 12 M⁻¹ s⁻¹

B5: AtKAI2 (Arabidopsis thaliana) (protein)
chain: T5 sequence (Q9SZU7 1-270)
Km [17]: 1.56 ± 0.06 × 10^−3 M | kcat [17]: 23.6 ± 0.6 s⁻¹ | kcat/Km [17]: 15100 ± 600 M⁻¹ s⁻¹

Reference: paper PMC9470386 (Plant Direct, 2022)
